Compound activity from PubChem BioAssay.
This is a sample that favours compounds with a hit; in the whole collection about 2.3% have one here.
OXTR potentiate: potentiators of human oxytocin receptor. P30559. activation, % at 3 µM. actives 0.061% (n = 320,000). CHO-OTR cells, Fluo-8 calcium fluorescence, potentiator mode; 0% = oxytocin EC15, 100% = EC100;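 active = activation above that plate's cutoff, the mean activation of tested compounds plus 3 SD, cut at about 6.6% in these data, passing the limit was not always enough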
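Material: human OTR in CHO cells. Compound: 3.0 µM, one dose. Timing: compound 6 min at room temperature before oxytocin, 100 s read. Evaluation: % activation of max/min ratio relative to oxytocin controls. Replication: single well per compound, singlicate. Signal: Fluo-8 calcium dye fluorescence.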
V1R ag counter: counter-screen for oxytocin receptor agonists: human V1a receptor agonists; P37288; CHO-V1R cells, Fluo-8 calcium fluorescence, agonist mode; 0% DMSO, 100% 3 nM vasopressin; activation, % at 3 µM; actives 0.25% (n = 320,000); AID 2797;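 active = activation above the mean activation of all tested compounds plus 3 SD, per screening run, cut at about 20% in these data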;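 note: signal is peak over basal fluorescence ratio across a 100 second FLIPR read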
Target sequence (P37288 whole entry, looked up): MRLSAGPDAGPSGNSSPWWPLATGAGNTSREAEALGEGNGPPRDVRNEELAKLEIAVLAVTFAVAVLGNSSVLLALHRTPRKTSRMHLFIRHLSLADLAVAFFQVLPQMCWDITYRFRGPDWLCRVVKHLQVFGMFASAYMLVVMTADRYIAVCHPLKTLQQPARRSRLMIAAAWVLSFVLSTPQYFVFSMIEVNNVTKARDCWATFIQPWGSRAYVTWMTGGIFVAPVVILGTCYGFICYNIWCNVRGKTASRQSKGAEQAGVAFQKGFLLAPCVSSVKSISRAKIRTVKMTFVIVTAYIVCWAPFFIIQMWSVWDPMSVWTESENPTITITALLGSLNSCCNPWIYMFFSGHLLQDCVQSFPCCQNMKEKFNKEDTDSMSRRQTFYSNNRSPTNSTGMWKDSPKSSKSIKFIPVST
OXTR agonist: human OXTR agonism; CHO-OTR cells, Fluo-8 calcium fluorescence; normalized: DMSO 0%, oxytocin 100%; P30559; actives 0.32% (n = 320,000); AID 2435; activation, % at 3 µM;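 active = activation above the mean of all tested compounds plus 3 SD, cutoff set per screening run, cut at about 20% in these data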;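 note: peak over basal fluorescence ratio from a 100 s FLIPR kinetic read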
TAAR1 ag: human TAAR1 agonism | Q96RJ0 | CHO RD-HGA16 TAAR1, Fluo-8 calcium fluorescence; vehicle wells 0%, saturating PEA agonist 100% | activation, % at 3 µM | actives 0.99% (n = 360,000) | AID 624467;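 active = activation above the mean activation of all test compounds in the run plus 3 SD, cut at about 38% in these data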
Target sequence (Q96RJ0 whole entry, looked up): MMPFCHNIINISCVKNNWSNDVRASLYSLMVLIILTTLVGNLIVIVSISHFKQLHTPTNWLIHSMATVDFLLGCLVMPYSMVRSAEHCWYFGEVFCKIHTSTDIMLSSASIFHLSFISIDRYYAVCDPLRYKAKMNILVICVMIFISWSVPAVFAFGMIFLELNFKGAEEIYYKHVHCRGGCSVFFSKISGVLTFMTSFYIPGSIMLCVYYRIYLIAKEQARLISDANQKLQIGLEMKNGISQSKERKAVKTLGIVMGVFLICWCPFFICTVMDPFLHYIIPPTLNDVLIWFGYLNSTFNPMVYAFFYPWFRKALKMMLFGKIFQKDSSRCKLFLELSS
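Test system: RD-HGA16 (CHO) cells co-expressing Gα16 and hTAAR1; dosing: one-point dosing at 3 µM (nominal); timing: 17-24 h seeding, 75 min 37 °C dye, 30 min RT; signal: kinetic Fluo-8 calcium fluorescence; read-out basis: % activation relative to PEA EC100 response; controls: DMSO and PEA EC100; replicates: n 1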
TAAR1 antag: antagonists of human TAAR1; Q96RJ0; actives 1.5% (n = 360,000); AID 624466; CHO RD-HGA16 TAAR1, Fluo-8 calcium fluorescence, antagonist; inhibition, % at 3 µM;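 active = inhibition above a per-plate cutoff, the mean inhibition of test compounds on that plate plus 3 SD, cut at about 49% in these data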
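Material: CHO RD-HGA16 cells bearing hTAAR1; compound dosing: one-point dosing, 3 µM nominal final; schedule: dye loading 75 min at 37 °C, then 30 min room temperature; measured by: calcium fluorescence with Fluo-8; control set: vehicle and agonist controls; replication: n of 1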
TAAR1 ag conf: human TAAR1 agonism, confirmed | AID 651783 | activation, % at 3 µM | actives 82% (n = 2,400) | CHO RD-HGA16 TAAR1, Fluo-8 calcium fluorescence; scaled: DMSO 0%, maximal phenethylamine 100% | shares compounds with TAAR1 ag;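 active = activation above a cutoff set at the run's mean compound activation plus 3 SD, cut at about 39% in these data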
Ga16 ag counter: nonselective agonism, TAAR1 counter-screen | activation, % at 3 µM | shares compounds with TAAR1 ag | actives 50% (n = 2,400) | CHO-Ga16 parental, Fluo-8 calcium fluorescence; normalized to maximal ATP response, DMSO zero;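 active = activation above the run cutoff, the mean activation over all tested wells plus 3 SD, cut at about 12% in these data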
TAAR1 desensitize: human TAAR1 agonist that also desensitizes the receptor. shares compounds with TAAR1 ag. CHO RD-HGA16 hTAAR1, Fluo-8 calcium, beta-PEA response inhibition. inhibition, % at 3 µM. actives 46% (n = 2,400). AID 651951;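 active = inhibition above the run cutoff, the mean inhibition of all test compounds plus 3 SD, cut at about 49% in these data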;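 note: beta-PEA stimulus applied at its EC80; loss of beta-PEA calcium signal after compound pretreatment read as receptor desensitization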
Ga16 nonsel ant: nonselective Ga16 antagonism, counter-screen; shares compounds with TAAR1 ag; CHO-Ga16 ATP-induced calcium, Fluo-8 fluorescence; inhibition, % at 3 µM; actives 39% (n = 2,400); AID 651952;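 active = inhibition above the plate's mean compound inhibition plus 3 SD, computed per plate, cut at about 22% in these data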
Large screens that a line does not name were inactive (follow-up assays come after a bar, where shown).

CCN(CC)CCc1c(C)[nH]c(C(=O)OCc2ccccc2)c1C	TAAR1 ag 71 | TAAR1 ag conf 73 | Ga16 ag counter inactive | TAAR1 desensitize 74 | Ga16 nonsel ant inactive
O=C(N/N=C/c1ccc(Cl)cc1Cl)c1ccncc1	none
Cn1c(=O)c2c(nc(N3CCCCCC3)n2Cc2cccc3ccccc23)n(C)c1=O	TAAR1 ag 66 | TAAR1 ag conf 72 | Ga16 ag counter 42 | TAAR1 desensitize inactive | Ga16 nonsel ant 28
CCN(CC)CCCN=Cc1c(O)n(-c2cccc(C)c2)c(=O)c2ccccc12	none
O=C(CCn1c(=S)[nH]c2cc3c(cc2c1=O)OCO3)NCCc1ccccc1Cl	TAAR1 ag 74 (no result: OXTR potentiate, V1R ag counter, OXTR agonist) | TAAR1 ag conf 92 | Ga16 ag counter inactive | TAAR1 desensitize 78 | Ga16 nonsel ant inactive
CCOc1ccccc1Nc1nnc(SCc2nnc(-c3cc(OC)c(OC)c(OC)c3)o2)s1	none
CCNC(=O)C1(C)CCCN(C(=O)c2ccc(C(F)(F)F)nc2C)C1 (centres undefined)	none (no result: OXTR potentiate, V1R ag counter, OXTR agonist)
O=C(CN(Cc1ccccc1)C(=O)c1csnn1)NCCc1ccccc1	TAAR1 ag 75 | TAAR1 ag conf 68 | Ga16 ag counter inactive | TAAR1 desensitize inactive | Ga16 nonsel ant inactive
CCOC(=O)N1CCN(CC(=O)Nc2sccc2C#N)CC1	none
O=C(O)c1ccc(N/N=C/C2=Cc3ccccc3OC2)cc1	TAAR1 ag 89 | TAAR1 ag conf 54 | Ga16 ag counter 39 | TAAR1 desensitize inactive | Ga16 nonsel ant inactive
CN(C)c1ccc(/C=C/C(=O)c2ccccc2)cc1[N+](=O)[O-]	none
CCOc1ccc(C=NCC(O)c2ccccc2)cc1 (centres undefined)	TAAR1 ag 94, TAAR1 antag 76 | TAAR1 ag conf 106 | Ga16 ag counter inactive | TAAR1 desensitize 88 | Ga16 nonsel ant inactive
CC(=O)Nc1ccc(Sc2ncccc2C(=O)Nc2ccc(F)cc2)cn1	V1R ag counter 70, OXTR agonist 79, TAAR1 ag 174, TAAR1 antag 104 | TAAR1 ag conf 150 | Ga16 ag counter 113 | TAAR1 desensitize 106 | Ga16 nonsel ant 89
CC(=O)Nc1ccc(S(=O)(=O)NCCC(=O)OCc2csc(CC(=O)Nc3ccccc3C)n2)cc1	none
COc1cccc(NC(=O)c2cc(=O)c3ccccc3o2)c1	none
O=C(CCCSc1nc2ccccc2c(=O)[nH]1)c1ccccc1	none
COc1ccc(NC(=O)/C(C#N)=C\c2ccc(N3CCOCC3)o2)cc1	V1R ag counter 117, OXTR agonist 70, TAAR1 ag 135, TAAR1 antag 76 | TAAR1 ag conf 49 | Ga16 ag counter 60 | TAAR1 desensitize 65 | Ga16 nonsel ant 62
Nc1nc(Nc2ccc(Cl)cc2)nc2ccccc12	TAAR1 ag 65, TAAR1 antag 72 | TAAR1 ag conf 84 | Ga16 ag counter inactive | TAAR1 desensitize 70 | Ga16 nonsel ant inactive
Cn1c(CS/C(N)=N/N=C/c2ccccc2)c(Br)c(=O)n1-c1ccccc1	TAAR1 ag 44 | TAAR1 ag conf 46 | Ga16 ag counter inactive | TAAR1 desensitize inactive | Ga16 nonsel ant inactive
CCc1nc2ccc(C(=O)N3CCN(C(=O)c4ccco4)CC3)cn2c1N(C)C(=O)Nc1ccccc1OC	none (no result: OXTR potentiate, V1R ag counter, OXTR agonist)
O=C(O)C1C2C=CC(C3CC23)C1C(=O)NCCc1ccccc1 (centres undefined)	TAAR1 ag 91, TAAR1 antag 93 | TAAR1 ag conf 96 | Ga16 ag counter inactive | TAAR1 desensitize 97 | Ga16 nonsel ant inactive
O=C(C1=C(O)C(=O)N(CCc2ccccc2)C1c1cccnc1)c1ccco1 (centres undefined)	TAAR1 ag 47 | TAAR1 ag conf 59 | Ga16 ag counter inactive | TAAR1 desensitize inactive | Ga16 nonsel ant inactive
COC(=O)c1c(NS(=O)(=O)Cc2ccccc2)sc2c1CCCC2	none
O=C(O)CC(CC(=O)Nc1ccc(-n2ccc(C(F)(F)F)n2)cc1)c1ccccc1 (centres undefined)	none
CC(C)(c1ccccc1)c1ccc(OCCCNCCO)cc1	TAAR1 ag 53 | TAAR1 ag conf 85 | Ga16 ag counter 41 | TAAR1 desensitize inactive | Ga16 nonsel ant inactive
Cn1c(=O)c(NC2CCCCC2)c2c3c(cccc31)C(=O)c1ccccc1-2	TAAR1 ag 87, TAAR1 antag 66 (no result: OXTR potentiate, V1R ag counter, OXTR agonist) | TAAR1 ag conf 120 | Ga16 ag counter 124 | TAAR1 desensitize 78 | Ga16 nonsel ant 83
O=C(c1ccccc1Cl)N1CCSCCS1(=O)=O	none (no result: OXTR potentiate, V1R ag counter, OXTR agonist)
Cc1sc(NC(=O)c2ccco2)c(C(c2cccnc2)N2CCC(C)CC2)c1C (centres undefined)	TAAR1 ag 62 | TAAR1 ag conf 54 | Ga16 ag counter 22 | TAAR1 desensitize inactive | Ga16 nonsel ant 23
COc1ccccc1NC(=O)Nc1nc(CC(=O)NC2CCCC2)cs1	none
COc1ccc(Cc2nnc(SCC(=O)N3CCc4ccccc4C3)o2)cc1	TAAR1 ag 55.5 | TAAR1 ag conf 75.0 | Ga16 ag counter inactive | TAAR1 desensitize inactive | Ga16 nonsel ant inactive
N#C/C(=C/C=C/c1ccccc1)C(=O)Nc1ccccc1	TAAR1 ag 74 | TAAR1 ag conf inactive | Ga16 ag counter 25 | TAAR1 desensitize inactive | Ga16 nonsel ant 26
COc1ccc(Cl)cc1Cn1c(C)c(C(=O)NCc2ccc(C#N)cc2)sc1=O	TAAR1 ag 67.6, TAAR1 antag 76.5 (no result: OXTR potentiate, V1R ag counter, OXTR agonist) | TAAR1 ag conf 74.3 | Ga16 ag counter 37.4 | TAAR1 desensitize 74.4 | Ga16 nonsel ant 49.7
C[C@@H]1CN([C@@H](C)CO)C(=O)CCCn2nncc2CO[C@H]1CN(C)Cc1ccc(O)cc1	none (no result: OXTR potentiate, V1R ag counter, OXTR agonist)
Cc1cc(C)c(C(=O)OCC(=O)NC(=O)c2ccccc2)c(C)c1	TAAR1 ag 58, TAAR1 antag 70 | TAAR1 ag conf inactive | Ga16 ag counter inactive | TAAR1 desensitize inactive | Ga16 nonsel ant 34
Cc1cc(C(F)F)n2ncc(C(=O)NCCc3ccccc3Cl)c2n1	TAAR1 ag 68.3 | TAAR1 ag conf 69.5 | Ga16 ag counter inactive | TAAR1 desensitize inactive | Ga16 nonsel ant inactive
